Source: ChEMBL document CHEMBL5058577, “EUbOPEN Chemogenomics Library 2 (Multiplex)” (2022)

Tested on: U2OS
Test: Multiplex assay against U2OS
Format: toxicity, cell-based
Conditions: human
Procedure, shortened: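 Values for tubulin, mitochondrial-mass and membrane-permeability phenotypes are per cents of cells with healthy nuclei. These cells were identified by CellPathfinder machine-learning gating of live cells that had been stained at seeding with Hoechst33342, BioTracker Green Microtubule Cytoskeleton Dye, MitoTracker Red and Annexin V Alexa Fluor 680 and imaged on a CQ1 microscope at 37°C and 5% CO2 after compound addition. The gating first set Hoechst high-intensity objects apart from normal cells, then split normal cells into healthy, pyknosed or fragmented nuclei, and pyknosed cells into mitotic or apoptotic.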

[1] = 12 h, 1 µM, compound concentration 1 uM, replicate 1
[2] = 12 h, 1 µM, compound concentration 1 uM, replicate 2
[3] = 12 h, 10 µM, compound concentration 10 uM, replicate 1
[4] = 12 h, 10 µM, compound concentration 10 uM, replicate 2
[5] = 24 h, 1 µM, compound concentration 1 uM, replicate 1
[6] = 24 h, 1 µM, compound concentration 1 uM, replicate 2
[7] = 24 h, 10 µM, compound concentration 10 uM, replicate 1
[8] = 24 h, 10 µM, compound concentration 10 uM, replicate 2
[9] = 48 h, 1 µM, compound concentration 1 uM, replicate 1
[10] = 48 h, 1 µM, compound concentration 1 uM, replicate 2
[11] = 48 h, 10 µM, compound concentration 10 uM, replicate 1
[12] = 48 h, 10 µM, compound concentration 10 uM, replicate 2

## COc1cc(OC2CCN(C(C)=O)CC2)ccc1C(=O)N1CCC(N2C(=O)OCc3ccccc32)CC1
[1]
  Population Apoptotic (%): 50%
  Population Fragmented Nuclei (%): 22%
  Population Healthy Nuclei (%): 67%
  Population Hoechst High Intensity Objects (%): 0%
  Population Membrane Permeable-Phenotype (%): 5%
  Population Mitochondria Different-Phenotype (%): 3%
  Population Mitotic Cells (%): 50%
  Population Normal (%): 99%
  Population Pyknosed Nuclei (%): 9%
  Population Tubulin-Different-Phenotype (%): 3%
  Total Cell Count: 233
[2]
  Population Apoptotic (%): 66%
  Population Fragmented Nuclei (%): 20%
  Population Healthy Nuclei (%): 69%
  Population Membrane Permeable-Phenotype (%): 11%
  Population Mitochondria Different-Phenotype (%): 7%
  Population Mitotic Cells (%): 33%
  Population Tubulin-Different-Phenotype (%): 8%
  Total Cell Count: 130
[3]
  Population Apoptotic (%): 72%
  Population Fragmented Nuclei (%): 23%
  Population Healthy Nuclei (%): 62%
  Population Hoechst High Intensity Objects (%): 6%
  Population Membrane Permeable-Phenotype (%): 18%
  Population Mitochondria Different-Phenotype (%): 6%
  Population Mitotic Cells (%): 27%
  Population Normal (%): 93%
  Population Pyknosed Nuclei (%): 13%
  Population Tubulin-Different-Phenotype (%): 12%
  Total Cell Count: 228
[4]
  Population Apoptotic (%): 87%
  Population Fragmented Nuclei (%): 13%
  Population Healthy Nuclei (%): 77%
  Population Hoechst High Intensity Objects (%): 1%
  Population Membrane Permeable-Phenotype (%): 21%
  Population Mitochondria Different-Phenotype (%): 10%
  Population Mitotic Cells (%): 12%
  Population Normal (%): 98%
  Population Pyknosed Nuclei (%): 9%
  Population Tubulin-Different-Phenotype (%): 13%
  Total Cell Count: 85
[5]
  Population Apoptotic (%): 82%
  Population Fragmented Nuclei (%): 20%
  Population Healthy Nuclei (%): 71%
  Population Hoechst High Intensity Objects (%): 1%
  Population Membrane Permeable-Phenotype (%): 3%
  Population Mitochondria Different-Phenotype (%): 2%
  Population Mitotic Cells (%): 17%
  Population Normal (%): 98%
  Population Pyknosed Nuclei (%): 8%
  Population Tubulin-Different-Phenotype (%): 2%
  Total Cell Count: 288
[6]
  Population Apoptotic (%): 76%
  Population Fragmented Nuclei (%): 22%
  Population Healthy Nuclei (%): 68%
  Population Membrane Permeable-Phenotype (%): 7%
  Population Mitochondria Different-Phenotype (%): 5%
  Population Mitotic Cells (%): 23%
  Population Tubulin-Different-Phenotype (%): 3%
  Total Cell Count: 163
[7]
  Population Apoptotic (%): 81%
  Population Fragmented Nuclei (%): 21%
  Population Healthy Nuclei (%): 60%
  Population Hoechst High Intensity Objects (%): 5%
  Population Membrane Permeable-Phenotype (%): 9%
  Population Mitochondria Different-Phenotype (%): 9%
  Population Mitotic Cells (%): 18%
  Population Normal (%): 94%
  Population Pyknosed Nuclei (%): 18%
  Population Tubulin-Different-Phenotype (%): 4%
  Total Cell Count: 250
[8]
  Population Apoptotic (%): 71%
  Population Fragmented Nuclei (%): 12%
  Population Healthy Nuclei (%): 80%
  Population Hoechst High Intensity Objects (%): 2%
  Population Membrane Permeable-Phenotype (%): 10%
  Population Mitochondria Different-Phenotype (%): 3%
  Population Mitotic Cells (%): 28%
  Population Normal (%): 97%
  Population Pyknosed Nuclei (%): 7%
  Population Tubulin-Different-Phenotype (%): 6%
  Total Cell Count: 99
[9]
  Population Apoptotic (%): 80%
  Population Fragmented Nuclei (%): 17%
  Population Healthy Nuclei (%): 77%
  Population Hoechst High Intensity Objects (%): 3%
  Population Membrane Permeable-Phenotype (%): 3%
  Population Mitochondria Different-Phenotype (%): 1%
  Population Mitotic Cells (%): 19%
  Population Normal (%): 96%
  Population Pyknosed Nuclei (%): 5%
  Population Tubulin-Different-Phenotype (%): 2%
  Total Cell Count: 388
[10]
  Population Apoptotic (%): 65%
  Population Fragmented Nuclei (%): 23%
  Population Healthy Nuclei (%): 66%
  Population Membrane Permeable-Phenotype (%): 10%
  Population Mitochondria Different-Phenotype (%): 5%
  Population Mitotic Cells (%): 35%
  Population Pyknosed Nuclei (%): 9%
  Population Tubulin-Different-Phenotype (%): 4%
  Total Cell Count: 213
[11]
  Population Apoptotic (%): 81%
  Population Fragmented Nuclei (%): 19%
  Population Healthy Nuclei (%): 66%
  Population Hoechst High Intensity Objects (%): 5%
  Population Membrane Permeable-Phenotype (%): 5%
  Population Mitochondria Different-Phenotype (%): 4%
  Population Mitotic Cells (%): 18%
  Population Normal (%): 95%
  Population Pyknosed Nuclei (%): 14%
  Population Tubulin-Different-Phenotype (%): 3%
  Total Cell Count: 320
[12]
  Population Apoptotic (%): 100%
  Population Fragmented Nuclei (%): 17%
  Population Healthy Nuclei (%): 78%
  Population Hoechst High Intensity Objects (%): 1%
  Population Membrane Permeable-Phenotype (%): 14%
  Population Mitochondria Different-Phenotype (%): 6%
  Population Mitotic Cells (%): 0%
  Population Normal (%): 98%
  Population Pyknosed Nuclei (%): 3%
  Population Tubulin-Different-Phenotype (%): 8%
  Total Cell Count: 130

## CN1CCC(C(=O)c2cccc(NC(=O)c3c(F)cc(F)cc3F)n2)CC1
[1]
  Population Apoptotic (%): 90%
  Population Fragmented Nuclei (%): 20%
  Population Healthy Nuclei (%): 70%
  Population Hoechst High Intensity Objects (%): 2%
  Population Membrane Permeable-Phenotype (%): 8%
  Population Mitochondria Different-Phenotype (%): 3%
  Population Mitotic Cells (%): 10%
  Population Normal (%): 97%
  Population Pyknosed Nuclei (%): 9%
  Population Tubulin-Different-Phenotype (%): 5%
  Total Cell Count: 218
[2]
  Population Apoptotic (%): 57%
  Population Healthy Nuclei (%): 71%
  Population Hoechst High Intensity Objects (%): 1%
  Population Membrane Permeable-Phenotype (%): 9%
  Population Mitochondria Different-Phenotype (%): 11%
  Population Mitotic Cells (%): 42%
  Population Normal (%): 98%
  Population Pyknosed Nuclei (%): 7%
  Population Tubulin-Different-Phenotype (%): 6%
  Total Cell Count: 89
[3]
  Population Apoptotic (%): 65%
  Population Fragmented Nuclei (%): 27%
  Population Healthy Nuclei (%): 63%
  Population Hoechst High Intensity Objects (%): 1%
  Population Membrane Permeable-Phenotype (%): 14%
  Population Mitochondria Different-Phenotype (%): 13%
  Population Mitotic Cells (%): 34%
  Population Normal (%): 98%
  Population Pyknosed Nuclei (%): 9%
  Population Tubulin-Different-Phenotype (%): 12%
  Total Cell Count: 270
[4]
  Population Apoptotic (%): 64%
  Population Fragmented Nuclei (%): 14%
  Population Healthy Nuclei (%): 68%
  Population Membrane Permeable-Phenotype (%): 15%
  Population Mitochondria Different-Phenotype (%): 18%
  Population Mitotic Cells (%): 35%
  Population Pyknosed Nuclei (%): 16%
  Population Tubulin-Different-Phenotype (%): 15%
  Total Cell Count: 103
[5]
  Population Apoptotic (%): 85%
  Population Fragmented Nuclei (%): 22%
  Population Healthy Nuclei (%): 67%
  Population Hoechst High Intensity Objects (%): 2%
  Population Membrane Permeable-Phenotype (%): 4%
  Population Mitochondria Different-Phenotype (%): 3%
  Population Mitotic Cells (%): 14%
  Population Normal (%): 97%
  Population Pyknosed Nuclei (%): 9%
  Population Tubulin-Different-Phenotype (%): 3%
  Total Cell Count: 284
[6]
  Population Apoptotic (%): 72%
  Population Fragmented Nuclei (%): 18%
  Population Healthy Nuclei (%): 71%
  Population Hoechst High Intensity Objects (%): 0%
  Population Membrane Permeable-Phenotype (%): 6%
  Population Mitochondria Different-Phenotype (%): 10%
  Population Mitotic Cells (%): 27%
  Population Normal (%): 99%
  Population Tubulin-Different-Phenotype (%): 0%
  Total Cell Count: 113
[7]
  Population Apoptotic (%): 82%
  Population Fragmented Nuclei (%): 21%
  Population Healthy Nuclei (%): 68%
  Population Hoechst High Intensity Objects (%): 2%
  Population Membrane Permeable-Phenotype (%): 8%
  Population Mitochondria Different-Phenotype (%): 9%
  Population Mitotic Cells (%): 17%
  Population Normal (%): 97%
  Population Pyknosed Nuclei (%): 9%
  Population Tubulin-Different-Phenotype (%): 5%
  Total Cell Count: 298
[8]
  Population Apoptotic (%): 66%
  Population Fragmented Nuclei (%): 15%
  Population Hoechst High Intensity Objects (%): 5%
  Population Membrane Permeable-Phenotype (%): 10%
  Population Mitochondria Different-Phenotype (%): 15%
  Population Mitotic Cells (%): 33%
  Population Normal (%): 94%
  Population Pyknosed Nuclei (%): 15%
  Population Tubulin-Different-Phenotype (%): 10%
  Total Cell Count: 126
[9]
  Population Apoptotic (%): 100%
  Population Fragmented Nuclei (%): 17%
  Population Healthy Nuclei (%): 70%
  Population Hoechst High Intensity Objects (%): 2%
  Population Membrane Permeable-Phenotype (%): 4%
  Population Mitochondria Different-Phenotype (%): 1%
  Population Mitotic Cells (%): 0%
  Population Normal (%): 97%
  Population Pyknosed Nuclei (%): 11%
  Population Tubulin-Different-Phenotype (%): 2%
  Total Cell Count: 394
[10]
  Population Apoptotic (%): 89%
  Population Fragmented Nuclei (%): 29%
  Population Healthy Nuclei (%): 57%
  Population Hoechst High Intensity Objects (%): 5%
  Population Membrane Permeable-Phenotype (%): 12%
  Population Mitochondria Different-Phenotype (%): 8%
  Population Mitotic Cells (%): 10%
  Population Normal (%): 94%
  Population Pyknosed Nuclei (%): 13%
  Population Tubulin-Different-Phenotype (%): 4%
  Total Cell Count: 149
[11]
  Population Apoptotic (%): 85%
  Population Fragmented Nuclei (%): 18%
  Population Healthy Nuclei (%): 69%
  Population Hoechst High Intensity Objects (%): 3%
  Population Membrane Permeable-Phenotype (%): 8%
  Population Mitochondria Different-Phenotype (%): 3%
  Population Mitotic Cells (%): 14%
  Population Normal (%): 96%
  Population Pyknosed Nuclei (%): 12%
  Population Tubulin-Different-Phenotype (%): 3%
  Total Cell Count: 398
[12]
  Population Fragmented Nuclei (%): 15%
  Population Membrane Permeable-Phenotype (%): 16%
  Population Mitochondria Different-Phenotype (%): 10%
  Population Pyknosed Nuclei (%): 14%
  Population Tubulin-Different-Phenotype (%): 8%
  Total Cell Count: 189
